These results are taken from ChEMBL document CHEMBL4480362, “Design and synthesis of DNA-intercalative naphthalimide-benzothiazole/cinnamide derivatives: cytotoxicity evaluation and topoisomerase-IIα inhibition” (Medchemcomm, 2019).

pIC50: −log10 of the molar value. Activity calls are given as the source filed them. No cut-off for these calls is given here.

The test system of one assay is MCF7. As to the kind of experiment: Cytotoxicity against human MCF7 cells assessed as reduction in cell viability after 48 hrs by MTT assay. The assay is classed as functional, cell-based. The following applies: MCF7, 48 h. An outline of the steps: (§1)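 Cell lines from NCCS were grown in DMEM with 10% FBS, penicillin and streptomycin at 37 °C, 5% CO2. Cells were seeded, left 24 h, then exposed to compound for 48 h. MTT (5 mg/ml stock) was added for 4 h. Formazan was dissolved in DMSO and absorbance read at 570 nm.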

A further assay has as its system A549. Nature of the assay: Cytotoxicity against human A549 cells assessed as reduction in cell viability after 48 hrs by MTT assay. The assay is classed as functional, cell-based. The following applies: A549, 48 h. The procedure, abridged: as §1
(In general: Tetrazolium dyes change colour on reduction, which living cells bring about.)

For another assay, the system named is HT-29. Nature of the assay: Cytotoxicity against human HT-29 cells assessed as reduction in cell viability after 48 hrs by MTT assay. The assay is classed as functional, cell-based. The note with it: HT-29, 48 h. The procedure, abridged: as §1
Assay [1] deals with DNA topoisomerase 2-alpha (Homo sapiens) (UniProt P11388). Nature of the assay: Inhibition of topoisomerase 2 (unknown origin) assessed as reduction in decatenation of kinetoplast DNA at 100 uM incubated for 30 mins by ethidium bromide staining based gel electrophoresis method.
The subject of assay [2] is Calf thymus DNA. As to the kind of experiment: Binding affinity to calf thymus DNA assessed as positive band formation at 15 to 30 uM by CD spectroscopic method. The note with it: Bos taurus. The assay is classed as nucleic-acid assay. An outline of the steps: (§2)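 CD spectra recorded from 225 to 325 nm with about 15 × 10^-6 M CT DNA. Compound:DNA molar ratios were 1:0 and 1:1, in 100 mM TE (pH 7.0) at 25 °C. Each spectrum is the average of three scans.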

The test system of assay [3] is Calf thymus DNA. Nature of the assay: Binding affinity to calf thymus DNA assessed as bathochromic shift at 25 uM by UV-vis spectra method. The assay is classed as nucleic-acid assay. The note with it: Bos taurus. The procedure, abridged:
(§3)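 CT DNA titrated into a cuvette holding about 25 µM hybrid in 100 mM TE (pH 7.0), at 25 °C with a 1 cm quartz cell. The compound stock was in DMSO, diluted into buffer. DNA was added stepwise until the hybrid absorption band stayed at a fixed wavelength. Solutions were prepared fresh the same day.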

Assay [4] relates to Panel NCI-60 (60 carcinoma cell lines). Nature of the assay: Growth inhibition of human NCI60 cells after 72 hrs by SRB assay. It counts as functional. (In general: In SRB staining, fixed cells bind dye roughly in proportion to their protein.)
Assay [5] has as its system Calf thymus DNA. As to the kind of experiment: Binding affinity to calf thymus DNA assessed as change in viscosity at 15 uM by ethidium bromide staining-based method. The assay is classed as nucleic-acid assay. The following applies: Bos taurus.
Assay [6] deals with Calf thymus DNA. As to the kind of experiment: Binding affinity to calf thymus DNA assessed as increase in emission peak intensity at 10 uM by fluorescence spectroscopic method. The assay is classed as nucleic-acid assay. The following applies: Bos taurus. An outline of the steps:
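Compound held constant at 10 µM and titrated with CT DNA added in multiples of 0.5 µM, at 25 °C in a 1 cm quartz cuvette. Excitation at 350 nm; emission recorded from 355 to 500 nm after each addition. Spectra are averages of three scans.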

Assay [7] has as its system Calf thymus DNA. Nature of the assay: Binding affinity to calf thymus DNA assessed as hyperchromicity at 15 to 30 uM by CD spectroscopic method. The following applies: Bos taurus. The assay is classed as nucleic-acid assay. The procedure, abridged: as §2
For assay [8], the system named is Calf thymus DNA. As to the kind of experiment: Binding affinity to calf thymus DNA assessed as absorption band formation at 25 uM by UV-vis spectra method. It counts as nucleic-acid assay. The note with it: Bos taurus. The procedure, abridged: as §3
Assay [9] deals with Calf thymus DNA. As to the kind of experiment: Binding affinity to calf thymus DNA assessed as hypochromic shift formation at 25 uM by UV-vis spectra method. The assay is classed as nucleic-acid assay. The following applies: Bos taurus. An outline of the steps: as §3

DNA topoisomerase 2-alpha (Homo sapiens), sequence (P11388 whole entry): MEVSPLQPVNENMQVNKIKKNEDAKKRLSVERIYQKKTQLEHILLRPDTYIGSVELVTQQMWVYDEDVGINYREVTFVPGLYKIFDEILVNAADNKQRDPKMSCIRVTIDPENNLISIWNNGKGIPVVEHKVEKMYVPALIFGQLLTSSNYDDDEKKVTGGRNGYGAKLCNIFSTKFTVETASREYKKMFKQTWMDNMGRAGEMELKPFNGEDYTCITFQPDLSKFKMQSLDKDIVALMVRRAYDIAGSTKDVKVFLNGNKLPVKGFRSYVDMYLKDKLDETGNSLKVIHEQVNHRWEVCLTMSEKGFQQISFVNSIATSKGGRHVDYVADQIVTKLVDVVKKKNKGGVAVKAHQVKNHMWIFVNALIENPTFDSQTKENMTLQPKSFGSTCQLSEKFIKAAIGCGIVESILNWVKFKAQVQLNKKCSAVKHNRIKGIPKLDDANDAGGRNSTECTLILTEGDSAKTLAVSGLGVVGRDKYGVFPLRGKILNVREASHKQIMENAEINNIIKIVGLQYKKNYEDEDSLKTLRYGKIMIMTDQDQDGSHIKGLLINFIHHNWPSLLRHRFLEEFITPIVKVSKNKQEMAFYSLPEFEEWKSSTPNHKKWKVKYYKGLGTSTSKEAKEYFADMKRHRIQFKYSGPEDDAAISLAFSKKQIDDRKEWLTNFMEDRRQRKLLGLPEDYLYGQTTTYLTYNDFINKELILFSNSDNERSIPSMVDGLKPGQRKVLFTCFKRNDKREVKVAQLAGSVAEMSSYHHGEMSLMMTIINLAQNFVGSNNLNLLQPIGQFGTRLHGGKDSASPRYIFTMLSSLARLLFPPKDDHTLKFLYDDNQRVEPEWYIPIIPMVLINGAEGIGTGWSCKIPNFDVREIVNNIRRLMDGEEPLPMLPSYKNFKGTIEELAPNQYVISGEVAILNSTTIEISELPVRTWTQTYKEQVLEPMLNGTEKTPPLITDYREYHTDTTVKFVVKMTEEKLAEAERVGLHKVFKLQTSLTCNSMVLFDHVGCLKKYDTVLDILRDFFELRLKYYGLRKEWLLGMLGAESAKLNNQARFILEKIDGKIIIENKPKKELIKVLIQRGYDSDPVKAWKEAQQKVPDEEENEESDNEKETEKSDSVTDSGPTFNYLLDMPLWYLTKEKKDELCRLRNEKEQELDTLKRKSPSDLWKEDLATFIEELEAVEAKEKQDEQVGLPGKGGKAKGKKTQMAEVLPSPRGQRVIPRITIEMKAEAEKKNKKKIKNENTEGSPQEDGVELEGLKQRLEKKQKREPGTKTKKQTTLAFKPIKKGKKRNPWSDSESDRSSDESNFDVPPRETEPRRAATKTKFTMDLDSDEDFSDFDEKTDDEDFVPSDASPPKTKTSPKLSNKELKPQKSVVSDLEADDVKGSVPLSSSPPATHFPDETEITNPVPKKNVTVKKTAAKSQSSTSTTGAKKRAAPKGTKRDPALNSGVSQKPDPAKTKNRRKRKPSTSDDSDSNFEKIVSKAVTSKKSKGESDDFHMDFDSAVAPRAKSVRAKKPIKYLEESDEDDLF

Broadly, the pIC50 is the IC50 on a negative log10 scale, so that one unit is a factor of ten. As to `CCOc1ccc(/C=C/C(=O)N2CCN(CCN3C(=O)c4cccc5cccc(c45)C3=O)CC2)cc1`, the results for the pIC50 in the assay with MCF7, with A549 and with HT-29 were 4.54, 4.71 and 4.92, respectively.

On to `O=C(CN1CCN(CCN2C(=O)c3cccc4cccc(c34)C2=O)CC1)Nc1nc2ccccc2s1`, for which the figures for the pIC50 in the assay on MCF7, with A549 and in the assay with HT-29 were 4.58, 4.83 and 4.96, respectively.

In the case of `COc1ccc(/C=C/C(=O)N2CCN(CCN3C(=O)c4cccc5cccc(c45)C3=O)CC2)c(OC)c1`, the figures for the pIC50 in the assay on MCF7, in the assay on A549 and in the assay on HT-29 were 4.54, 4.57 and 4.62, respectively.

Turning to `Cc1cc2nc(NC(=O)CN3CCN(CCN4C(=O)c5cccc6cccc(c56)C4=O)CC3)sc2cc1C`, the pIC50 in the assay with MCF7 is 4.90; with A549, 5.21; with HT-29, 5.30.

Broadly, the GI50 is the concentration giving 50% growth inhibition. Low readings indicate more potent growth inhibition, high ones less potent growth inhibition. Take `O=C(CN1CCN(CCN2C(=O)c3cccc4cccc(c34)C2=O)CC1)Nc1ccc2ncsc2c1`: the inhibition entry in assay [1] is “Active”. The pIC50 with MCF7 was 5.10; in the assay with A549, 5.39; in the assay with HT-29 it was 5.43. Besides, the outcome in the assay with Calf thymus DNA [2], in the assay on Calf thymus DNA [5], with Calf thymus DNA [6], in the assay with Calf thymus DNA [7] and in the assay with Calf thymus DNA [8] was Active. The Activity in the assay with Calf thymus DNA [3] worked out at 2 nm. For the same compound, the GI50 in assay [4] was 1.38 to 43.3 µM.

Take `O=C(/C=C/c1ccc2c(c1)OCO2)N1CCN(CCN2C(=O)c3cccc4cccc(c34)C2=O)CC1`: the inhibition result in assay [1] is “Active”. Further, the outcome with Calf thymus DNA [9], in the assay with Calf thymus DNA [2], in the assay with Calf thymus DNA [5], with Calf thymus DNA [6] and with Calf thymus DNA [8] was Active. The pIC50 in the assay with MCF7 is 4.74; in the assay with A549, 5.32; with HT-29, 5.42.

On to `Cc1ccc2nc(NC(=O)CN3CCN(CCN4C(=O)c5cccc6cccc(c56)C4=O)CC3)sc2c1`, for which the negative logarithm of the IC50 (pIC50) in the assay with MCF7 was 4.82; with A549, 5.09; in the assay on HT-29 it was 5.39.

`CCOc1ccc2nc(NC(=O)CN3CCN(CCN4C(=O)c5cccc6cccc(c56)C4=O)CC3)sc2c1`: the negative-log IC50 (pIC50) with MCF7 was 4.76; in the assay with A549, 4.78; with HT-29 it was 4.95.

Consider `COc1ccc(/C=C/C(=O)N2CCN(CCN3C(=O)c4cccc5cccc(c45)C3=O)CC2)cc1O`, for which the pIC50 in the assay with MCF7 is 4.86; in the assay with A549 it was 4.85; in the assay with HT-29 it was 4.99.

Regarding `O=C(/C=C/c1ccc(F)c(F)c1)N1CCN(CCN2C(=O)c3cccc4cccc(c34)C2=O)CC1`, the figures for the pIC50 with MCF7, in the assay on A549 and in the assay with HT-29 were 4.55, 4.74 and 4.87, respectively.

Take `CN(C)c1ccc(/C=C/C(=O)N2CCN(CCN3C(=O)c4cccc5cccc(c45)C3=O)CC2)cc1`: the pIC50 is 4.88 in the assay with MCF7, 5.08 in the assay with A549 and 5.40 in the assay with HT-29.

On to `O=C(/C=C/c1cc(F)ccc1F)N1CCN(CCN2C(=O)c3cccc4cccc(c34)C2=O)CC1`, for which the results for the pIC50 in the assay on MCF7, with A549 and in the assay on HT-29 were 4.95, 5.19 and 5.38, respectively.

For the compound `O=C(/C=C/c1cc(F)cc(F)c1)N1CCN(CCN2C(=O)c3cccc4cccc(c34)C2=O)CC1`, the figures for the pIC50 in the assay on MCF7, in the assay with A549 and in the assay on HT-29 were 4.86, 5.19 and 5.08, respectively.

On to `O=C(/C=C/c1cccc(C(F)(F)F)c1)N1CCN(CCN2C(=O)c3cccc4cccc(c34)C2=O)CC1`, for which the pIC50 with MCF7 was 4.58; with A549, 4.70; in the assay on HT-29, 4.77.

With `CN(C)CCN1C(=O)c2cccc3cc(N)cc(c23)C1=O` [AMONAFIDE], in [1], the inhibition result was “inactive”. Moreover, the figures for the negative-log IC50 (pIC50) with MCF7, with A549 and with HT-29 were 5.39, 5.11 and 5.26, respectively.

Turning to `O=C(/C=C/c1ccccc1)N1CCN(CCN2C(=O)c3cccc4cccc(c34)C2=O)CC1`, the inhibition entry in [1] was “inactive”. Further, the pIC50 in the assay on MCF7 was 4.64; with A549 it was 4.66; with HT-29, 4.79. Besides, the result with Calf thymus DNA [5] was inactive. The result in the assay on Calf thymus DNA [6] and in the assay with Calf thymus DNA [7] was Active.

Take `COc1ccc2nc(NC(=O)CN3CCN(CCN4C(=O)c5cccc6cccc(c56)C4=O)CC3)sc2c1`: the pIC50 with MCF7 was 5.10; with A549 it was 5.32; with HT-29, 5.37.

As to `COc1cccc(/C=C/C(=O)N2CCN(CCN3C(=O)c4cccc5cccc(c45)C3=O)CC2)c1`, the pIC50 is 4.47 in the assay on MCF7, 4.66 with A549 and 4.81 in the assay with HT-29. Further, the outcome with Calf thymus DNA [7] was Active.

As for `O=C(/C=C/c1ccc(F)cc1F)N1CCN(CCN2C(=O)c3cccc4cccc(c34)C2=O)CC1`, the pIC50 was 4.63 with MCF7, 4.79 in the assay on A549 and 4.76 with HT-29.

For the compound `O=C(/C=C/c1cc(F)c(F)c(F)c1)N1CCN(CCN2C(=O)c3cccc4cccc(c34)C2=O)CC1`, the values for the pIC50 in the assay with MCF7, in the assay on A549 and with HT-29 were 4.71, 4.83 and 4.86, respectively.

With `Cc1nc2ccc(NC(=O)CN3CCN(CCN4C(=O)c5cccc6cccc(c56)C4=O)CC3)cc2s1`, the inhibition entry in assay [1] was “Active”. Moreover, the outcome in the assay on Calf thymus DNA [9], with Calf thymus DNA [2], with Calf thymus DNA [5], in the assay with Calf thymus DNA [6] and in the assay with Calf thymus DNA [7] was Active. Moreover, the values for the negative logarithm of the IC50 (pIC50) with MCF7, in the assay on A549 and in the assay on HT-29 were 5.29, 5.41 and 5.46, respectively. This compound came in with a GI50 in [4] of 1.19 to 14.1 µM.
